# Published values of several laboratories.
# Each line is one published result; the experiments were not run side by side. pIC50: −log10 of the molar value.
# Cell line: HepG2
# Read-out: cell growth or viability
Compound,assay,conditions,measurement,result
COc1nc(NCc2cn(-c3ccc(C(=O)Nc4ccc(C(F)(F)F)cc4)cc3)nn2)nc(OC)n1,MTT,72 h,pIC50,7.19
O=C(O)Cc1csc(NC(=O)c2cc3ccccc3[nH]2)n1,MTT,24 h,pIC50,4.86
COc1ccc(-c2cc(-c3cc(OC)ccc3OC)c3c(=O)[nH]c(=O)[nH]c3n2)cc1,MTT,48 h,pIC50,4.88
CN(C)c1ccc(O)c2c1C[C@H]1C[C@H]3[C@H](N(C)C)C(O)=C(C(N)=O)C(=O)[C@@]3(O)C(O)=C1C2=O,ATP luminescence,72 h,IC50,> 200 µg/mL
Cc1ccc(-c2cc(-c3ccc(Cl)cc3)c3c(=O)[nH]c(=O)[nH]c3n2)cc1,MTT,48 h,pIC50,5.07
CN(C)c1cc(NC(=O)c2ccccc2)c(O)c2c1C[C@H]1C[C@H]3[C@H](N(C)C)C(O)=C(C(N)=O)C(=O)[C@@]3(O)C(O)=C1C2=O,ATP luminescence,72 h,IC50,21.3 µg/mL
COc1ccc(-c2cc(-c3ccccc3Cl)c3c(=O)n(C)c(=O)n(C)c3n2)cc1,MTT,48 h,pIC50,4.72
CN(C)c1cc(NC(=O)Cc2ccn(C)n2)c(O)c2c1C[C@H]1C[C@H]3[C@H](N(C)C)C(O)=C(C(N)=O)C(=O)[C@@]3(O)C(O)=C1C2=O,ATP luminescence,72 h,IC50,> 200 µg/mL
CCCOc1nc(-c2cccc(O)c2)cc(-c2cc3ccccc3nc2N2CCOCC2)c1C#N,MTT,72 h,pIC50,6.57
CN(C)c1cc(NC(=O)Cc2ccncc2)c(O)c2c1C[C@H]1C[C@H]3[C@H](N(C)C)C(O)=C(C(N)=O)C(=O)[C@@]3(O)C(O)=C1C2=O,ATP luminescence,72 h,IC50,> 200 µg/mL
COc1nc(NCc2cn(-c3ccc(C(=O)Nc4ccccc4)cc3)nn2)nc(OC)n1,MTT,72 h,pIC50,5.83
Cc1ccc(-c2cc(-c3ccc(N(C)C)cc3)c3c(=O)[nH]c(=O)[nH]c3n2)cc1,MTT,48 h,pIC50,4.92
COc1cccc2c1C(=O)c1c(O)c3c(c(O)c1C2=O)C[C@@](O)(C(=O)CO)C[C@@H]3O[C@H]1C[C@H](N)[C@H](O)[C@H](C)O1,MTT,72 h,pIC50,6.27
Clc1ccc(-c2nnc(Nc3ccc(C4=NNC(c5ccc(Cl)cc5)C4)cc3)c3ccccc23)cc1 (stereo not drawn),MTT,72 h,pIC50,6.10
COc1ccc(-c2cc(-c3ccccc3Cl)c3c(=O)[nH]c(=O)[nH]c3n2)cc1,MTT,48 h,pIC50,4.72
Cc1nc(Nc2ncc(C(=O)Nc3c(C)cccc3Cl)s2)cc(N2CCN(CCO)CC2)n1,MTT,24 h,pIC50,4.22
Cc1ccc(-c2cc(-c3ccc(Cl)c(F)c3)c3c(=O)[nH]c(=O)[nH]c3n2)cc1,MTT,48 h,pIC50,4.80
CCCOc1nc(-c2cccc(O)c2)cc(-c2cc3cc(Cl)ccc3nc2N2CCOCC2)c1C#N,MTT,72 h,pIC50,7.08
CN(C)c1cc(NC(=O)CCc2cccnc2)c(O)c2c1C[C@H]1C[C@H]3[C@H](N(C)C)C(O)=C(C(N)=O)C(=O)[C@@]3(O)C(O)=C1C2=O,ATP luminescence,72 h,IC50,> 200 µg/mL
COc1ccc(-c2cc(-c3c(OC)cccc3OC)c3c(=O)n(C)c(=O)n(C)c3n2)cc1,MTT,48 h,pIC50,4.98
CN(C)c1cc(NC(=O)Cc2cnccn2)c(O)c2c1C[C@H]1C[C@H]3[C@H](N(C)C)C(O)=C(C(N)=O)C(=O)[C@@]3(O)C(O)=C1C2=O,ATP luminescence,72 h,IC50,> 200 µg/mL
COc1ccc2[nH]c(C(=O)Nc3nc(CC(=O)O)cs3)cc2c1,MTT,24 h,pIC50,4.22
CCOc1nc(-c2cccc(O)c2)cc(-c2cc3ccccc3nc2N2CCOCC2)c1C#N,MTT,72 h,pIC50,6.88
CN(C)c1cc(NC(=O)Cc2ccncn2)c(O)c2c1C[C@H]1C[C@H]3[C@H](N(C)C)C(O)=C(C(N)=O)C(=O)[C@@]3(O)C(O)=C1C2=O,ATP luminescence,72 h,IC50,> 200 µg/mL
